The target in experiment [1] is T1, Cholecystokinin receptor type A (Rattus norvegicus, UniProt P30551).
T1 sequence (P30551 whole entry): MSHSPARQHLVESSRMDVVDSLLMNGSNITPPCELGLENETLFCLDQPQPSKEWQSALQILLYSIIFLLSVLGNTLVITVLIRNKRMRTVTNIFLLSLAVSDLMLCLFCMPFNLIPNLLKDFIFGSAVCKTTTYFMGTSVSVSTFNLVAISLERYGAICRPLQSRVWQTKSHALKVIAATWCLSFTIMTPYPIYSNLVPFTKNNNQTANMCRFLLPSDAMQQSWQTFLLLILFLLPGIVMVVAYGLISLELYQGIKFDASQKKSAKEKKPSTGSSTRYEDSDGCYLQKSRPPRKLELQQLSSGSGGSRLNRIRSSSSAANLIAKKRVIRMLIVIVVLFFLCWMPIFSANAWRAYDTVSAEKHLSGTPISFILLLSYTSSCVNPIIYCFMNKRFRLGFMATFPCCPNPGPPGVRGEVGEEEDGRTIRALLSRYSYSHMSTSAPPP
Description: Concentration inhibiting [3H]propionyl-CCK-8 binding to cholecystokinin type A receptor of rat pancreatic membranes. An outline of the steps: (§1)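 Solubilized membranes from fresh pancreas of fasted rats (CCK-A). Competition against [3H]propanoyl-CCK-8. Nonspecific binding defined with 1 μM native CCK-8 and subtracted. IC50 is the concentration inhibiting 50% of total specific binding, from log-probit analysis. Actives confirmed in duplicate experiments.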

The target in experiment [2] is T2, Gastrin/cholecystokinin type B receptor (Bos taurus, UniProt P79266).
T2 sequence (P79266 whole entry): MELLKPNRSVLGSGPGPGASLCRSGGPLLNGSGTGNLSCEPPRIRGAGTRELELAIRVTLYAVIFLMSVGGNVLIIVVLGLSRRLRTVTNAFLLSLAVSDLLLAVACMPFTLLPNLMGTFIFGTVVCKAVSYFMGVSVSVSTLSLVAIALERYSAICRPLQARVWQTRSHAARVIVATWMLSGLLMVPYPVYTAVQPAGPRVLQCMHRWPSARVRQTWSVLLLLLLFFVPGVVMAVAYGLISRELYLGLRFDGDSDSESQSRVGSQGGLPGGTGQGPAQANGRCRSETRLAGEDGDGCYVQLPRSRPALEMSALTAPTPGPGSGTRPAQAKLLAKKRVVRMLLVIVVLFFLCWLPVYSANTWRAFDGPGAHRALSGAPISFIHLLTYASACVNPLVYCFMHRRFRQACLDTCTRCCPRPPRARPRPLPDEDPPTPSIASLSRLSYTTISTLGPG
Description: Concentration inhibiting [3H]propionyl-CCK-8 binding to cholecystokinin type B receptor of bovine striatum. Type of experiment: tissue-based. The gist of the method: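 CCK-B binding used solubilized bovine striatal membranes and [3H]propanoyl-CCK-8 displacement. Nonspecific binding was taken with 1 μM native CCK-8 and subtracted. IC50, the concentration giving 50% inhibition of total specific binding, was obtained by log-probit analysis. Actives were confirmed in duplicate experiments.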

The test system of experiment [3] is Rattus norvegicus. Briefly: Suppression of food intake in rats when administered intraperitoneally. The experiment is classed as functional. An outline of the steps: (§2)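 Male Sprague–Dawley rats (200–250 g), meal-fed. "1-2-1": trained 4–5 days on two 1-h meals 2 h apart; ip dosing 15 min before first meal, n=5–6. "Overnight fasted": n=5–7, ip vehicle or drug, food offered 1 h. Intake as % of saline control over first hour; t-test vs control; ED50 by log-probit.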

In experiment [4] the test system is Rattus norvegicus. Description: Dose required to inhibit the food intake by 50% in rats at a dose of 320 ug/kg ip. The experiment is classed as functional. The gist of the method: as §2
In experiment [5] the target is T1, Cholecystokinin receptor type A. Description: Inhibitory activity against cholecystokinin type A receptor from rat pancreas binding assay. An outline of the steps:
as §1

In experiment [6] the test system is Rattus norvegicus. Description: Dose required to inhibit the food intake by 50% in rats after intraperitoneal administration. Type of experiment: functional. The note with it: ip. An outline of the steps:
as §2

*1 amine or outer side, *2 acyl side, *3 side chain or, on linkers, in order; H or OH if unused. Where a SMILES comes first, the peptide text is derived from it. Side-chain parts run from the residue outwards. [ ]: non-standard residue; d: D form. The star is where a group is joined. ξ: configuration not given here. Thz(5,5-Me2) = CC1(C)SCN[C@@H]1C(=O)O; NMeF = CN[C@@H](Cc1ccccc1)C(=O)O; NH(2-Me-phenyl) = Cc1ccccc1N*; ξF = NC(Cc1ccccc1)C(=O)O; Boc = CC(C)(C)OC(=O)*; CO = O=C([*:1])[*:2]

As for `CSCC[C@H](NC(=O)[C@H](Cc1ccc(OS(=O)(=O)O)cc1)NC(C)=O)C(=O)NCC(=O)N[C@@H](Cc1c[nH]c2ccccc12)C(=O)N[C@@H](CCSC)C(=O)N1CSC(C)(C)[C@@H]1C(=O)N[C@@H](Cc1ccccc1)C(N)=O` [listing 1 of 2 here], the 50% inhibitory concentration (IC50) came to 314 nM in experiment [1] and 6160 nM in experiment [2].
Consider `CSCC[C@H](NC(=O)[C@H](Cc1ccc(OS(=O)(=O)O)cc1)NC(C)=O)C(=O)NCC(=O)N[C@@H](Cc1c[nH]c2ccccc12)C(=O)N[C@@H](CCSC)C(=O)N1CSC(C)(C)[C@@H]1C(=O)N[C@@H](Cc1ccccc1)C(N)=O` [listing 2 of 2 here], for which, in the experiment with Rattus norvegicus [3], the Control was 66%. Moreover, in the experiment on Rattus norvegicus [4], the ED50 was more than 0.32 mg/kg.
With `CSCC[C@H](NC(=O)[C@H](Cc1ccc(OS(=O)(=O)O)cc1)NC(C)=O)C(=O)NCC(=O)N[C@@H](Cc1c[nH]c2ccccc12)C(=O)N[C@@H](CCSC)C(=O)N1CSC(C)(C)[C@H]1C(=O)N[C@@H](Cc1ccccc1)C(N)=O` [listing 1 of 2 here], the IC50 in experiment [1] turned out to be 0.05 nM; in experiment [2], 2310 nM.
In the experiment on Rattus norvegicus [4], `CSCC[C@H](NC(=O)[C@H](Cc1ccc(OS(=O)(=O)O)cc1)NC(C)=O)C(=O)NCC(=O)N[C@@H](Cc1c[nH]c2ccccc12)C(=O)N[C@@H](CCSC)C(=O)N1CSC(C)(C)[C@H]1C(=O)N[C@@H](Cc1ccccc1)C(N)=O` [listing 2 of 2 here] displayed a 50% effective dose (ED50) of 0.0044 mg/kg.
`Cc1ccccc1NC(=O)NCCCC[C@H](NC(=O)[C@H](Cc1c[nH]c2ccccc12)NC(=O)OC(C)(C)C)C(=O)N[C@@H](CC(=O)O)C(=O)N(C)[C@@H](Cc1ccccc1)C(N)=O` (Boc-WK([CO-NH(2-Me-phenyl)])D[NMeF]-NH2) came in with a concentration for half-maximal inhibition (IC50) in experiment [5] of 0.05 nM.
As to `Cc1ccccc1NC(=O)NCCCC[C@H](NC(=O)[C@H](Cc1c[nH]c2ccccc12)NC(=O)OC(C)(C)C)C(=O)N1CSC(C)(C)[C@H]1C(=O)NC(Cc1ccccc1)C(N)=O` (stereo not given in full) (Boc-WK([CO-NH(2-Me-phenyl)])[Thz(5,5-Me2)][ξF]-NH2), the 50% effective dose (ED50) in the experiment on Rattus norvegicus [6] is 0.085 mg/kg. Besides, the half-maximal inhibitory concentration (IC50) in experiment [5] is 59 nM.

A word on the IC50: it is the point on the concentration scale where inhibition reaches its midpoint. Lower therefore signals greater potency. One may read the ED50 as the midpoint of the dose-response relation. A lower ED50 goes with an effect at a small dose.

Values taken from ChEMBL document CHEMBL1125354, “Analogs of CCK incorporating conformationally constrained replacements for Asp32” (J Med Chem, 1992).
